Laboratory results as given in ChEMBL document CHEMBL1147862, “Studies on synthesis and pharmacological activities of 3,6-disubstituted-1,2,4-triazolo[3,4-b]-1,3,4-thiadiazoles and their dihydro analogues” (2007).

Legend:
Assay type in all cases: functional
Pseudomonas aeruginosa [1] = experiment: Antibacterial activity against Pseudomonas aeruginosa at 10 ug/ml by agar plate diffusion technique; details: read-out: IZ
Staphylococcus aureus [2] = experiment: Antibacterial activity against Staphylococcus aureus at 20 ug/ml by agar plate diffusion technique; details: read-out: IZ
Candida albicans [3] = experiment: Antifungal activity against Candida albicans at 10 ug/ml by paper disc method; details: read-out: IZ
Candida albicans [4] = experiment: Antifungal activity against Candida albicans at 30 ug/ml by paper disc method; details: read-out: IZ
Bacillus subtilis [5] = experiment: Antibacterial activity against Bacillus subtilis at 10 ug/ml by agar plate diffusion technique; details: read-out: IZ
Escherichia coli [6] = experiment: Antibacterial activity against Escherichia coli at 10 ug/ml by agar plate diffusion technique; details: read-out: IZ
Rattus norvegicus [7] = experiment: Antiinflammatory activity in Wistar Albino rat assessed as inhibition of carrageenan-induced paw oedema at 20 mg/kg after 4 hrs relative to control
Procedure, shortened: (§1)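 Wistar albino rats, 150–200 g, six per group, dosed orally with a 20 mg/kg suspension; control gets 0.1 ml 1% gum acacia. After 30 min, 0.1 ml 1% carrageenan in saline is injected subplantar into the right hind paw. Paw volume is read by plethysmograph at 0–4 h. Inhibition = 100(1 − Vtest/Vcontrol) on mean volume increase.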

Bacillus subtilis [8] = experiment: Antibacterial activity against Bacillus subtilis at 20 ug/ml by agar plate diffusion technique; details: read-out: IZ
Mus musculus [9] = experiment: Analgesic activity in Swiss mouse assessed as increase in reaction time at 20 mg/kg, po after 90 mins by Eddy's hot plate technique
Procedure, shortened: (§2)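 Swiss mice of either sex, 25–35 g, placed one at a time on a hot plate held at 55 °C. End point is paw licking or jumping, whichever comes first, with a 15 s cut-off to avoid paw injury. Reaction time is recorded and reported as percent increase in reaction time.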

Candida albicans [10] = experiment: Antifungal activity against Candida albicans at 20 ug/ml by paper disc method; details: read-out: IZ
Aspergillus niger [11] = experiment: Antifungal activity against Aspergillus niger at 10 ug/ml by paper disc method; details: read-out: IZ
Staphylococcus aureus [12] = experiment: Antibacterial activity against Staphylococcus aureus at 30 ug/ml by agar plate diffusion technique; details: read-out: IZ
Pseudomonas aeruginosa [13] = experiment: Antibacterial activity against Pseudomonas aeruginosa at 30 ug/ml by agar plate diffusion technique; details: read-out: IZ
Rattus norvegicus [14] = experiment: Antiinflammatory activity in Wistar Albino rat assessed as inhibition of carrageenan-induced paw oedema at 20 mg/kg after 2 hrs relative to control; procedure, shortened: as §1
Mus musculus [15] = experiment: Analgesic activity in Swiss mouse assessed as increase in reaction time at 20 mg/kg, po after 60 mins by Eddy's hot plate technique; procedure, shortened: as §2
Escherichia coli [16] = experiment: Antibacterial activity against Escherichia coli at 30 ug/ml by agar plate diffusion technique; details: read-out: IZ
Aspergillus niger [17] = experiment: Antifungal activity against Aspergillus niger at 20 ug/ml by paper disc method; details: read-out: IZ
Rattus norvegicus [18] = experiment: Antiinflammatory activity in Wistar Albino rat assessed as inhibition of carrageenan-induced paw oedema at 20 mg/kg after 3 hrs relative to control; procedure, shortened: as §1
Rattus norvegicus [19] = experiment: Antiinflammatory activity in Wistar Albino rat assessed as inhibition of carrageenan-induced paw oedema at 20 mg/kg after 1 hr relative to control; procedure, shortened: as §1
Escherichia coli [20] = experiment: Antibacterial activity against Escherichia coli at 20 ug/ml by agar plate diffusion technique; details: read-out: IZ
Aspergillus niger [21] = experiment: Antifungal activity against Aspergillus niger at 30 ug/ml by paper disc method; details: read-out: IZ
Bacillus subtilis [22] = experiment: Antibacterial activity against Bacillus subtilis at 30 ug/ml by agar plate diffusion technique; details: read-out: IZ
Mus musculus [23] = experiment: Analgesic activity in Swiss mouse assessed as increase in reaction time at 20 mg/kg, po after 30 mins by Eddy's hot plate technique; procedure, shortened: as §2
Pseudomonas aeruginosa [24] = experiment: Antibacterial activity against Pseudomonas aeruginosa at 20 ug/ml by agar plate diffusion technique; details: read-out: IZ
Staphylococcus aureus [25] = experiment: Antibacterial activity against Staphylococcus aureus at 10 ug/ml by agar plate diffusion technique; details: read-out: IZ

| Structure (SMILES) | zone of inhibition at 10 µg/mL (Pseudomonas aeruginosa [1]) | zone of inhibition at 20 µg/mL (Staphylococcus aureus [2]) | zone of inhibition at 10 µg/mL (Candida albicans [3]) | zone of inhibition at 30 µg/mL (Candida albicans [4]) | zone of inhibition at 10 µg/mL (Bacillus subtilis [5]) | zone of inhibition at 10 µg/mL (Escherichia coli [6]) | inhibition in vivo at 20 mg/kg (Rattus norvegicus [7]) | zone of inhibition at 20 µg/mL (Bacillus subtilis [8]) | Activity (Mus musculus [9]) | zone of inhibition at 20 µg/mL (Candida albicans [10]) | zone of inhibition at 10 µg/mL (Aspergillus niger [11]) | zone of inhibition at 30 µg/mL (Staphylococcus aureus [12]) | zone of inhibition at 30 µg/mL (Pseudomonas aeruginosa [13]) | inhibition in vivo at 20 mg/kg (Rattus norvegicus [14]) | Activity (Mus musculus [15]) | zone of inhibition at 30 µg/mL (Escherichia coli [16]) | zone of inhibition at 20 µg/mL (Aspergillus niger [17]) | inhibition in vivo at 20 mg/kg (Rattus norvegicus [18]) | inhibition in vivo at 20 mg/kg (Rattus norvegicus [19]) | zone of inhibition at 20 µg/mL (Escherichia coli [20]) | other results |
| --- | --- | --- | --- | --- | --- | --- | --- | --- | --- | --- | --- | --- | --- | --- | --- | --- | --- | --- | --- | --- | --- |
| COc1ccc(Cc2nnc3sc(-c4cc(-c5ccccc5)nc5ccccc45)nn23)cc1OC | 5.92 mm | 10.3 mm | 5.82 mm | 17.9 mm | 5.76 mm | 6.08 mm | 22.2% | 10.2 mm | 25.11% | 11.4 mm | 6.14 mm | 16.7 mm | 16 mm | 18.7% | 17.26% | 16.9 mm | 11.5 mm | 20.2% | 12.3% | 11.3 mm | zone of inhibition at 30 µg/mL (Aspergillus niger [21]): 16.7 mm; zone of inhibition at 30 µg/mL (Bacillus subtilis [22]): 15.9 mm; Activity (Mus musculus [23]): 5.36%; zone of inhibition at 20 µg/mL (Pseudomonas aeruginosa [24]): 10.8 mm; zone of inhibition at 10 µg/mL (Staphylococcus aureus [25]): 5.12 mm |
| Cc1occc1-c1nnc2n1NC(c1ccc[nH]1)S2 (stereo not given) | 6.67 mm | 8.12 mm | 5.24 mm | 14.8 mm | 5.33 mm | 5.11 mm | 22.7% | 10.7 mm | 23% | 9.16 mm | 5.1 mm | 12.3 mm | 14.7 mm | 18.2% | 17.45% | 15.7 mm | 9.42 mm | 20.3% | 13.7% | 8.42 mm | zone of inhibition at 30 µg/mL (Aspergillus niger [21]): 13.2 mm; zone of inhibition at 30 µg/mL (Bacillus subtilis [22]): 16.3 mm; Activity (Mus musculus [23]): 7.14%; zone of inhibition at 20 µg/mL (Pseudomonas aeruginosa [24]): 12.3 mm; zone of inhibition at 10 µg/mL (Staphylococcus aureus [25]): 4.6 mm |
| COc1ccc2[nH]c(C)c(Cc3nn4c(-c5ccoc5C)nnc4s3)c2c1 | 4.92 mm | 9.12 mm | 5.04 mm | 13.1 mm | 4.6 mm | 5.12 mm | 31.2% | 8.38 mm | 33.49% | 9.86 mm | 5.14 mm | 13.3 mm | 14.6 mm | 24.8% | 23.17% | 13.8 mm | 9.06 mm | 29.4% | 19.7% | 9.1 mm | zone of inhibition at 30 µg/mL (Aspergillus niger [21]): 12.4 mm; zone of inhibition at 30 µg/mL (Bacillus subtilis [22]): 13.2 mm; Activity (Mus musculus [23]): 9.18%; zone of inhibition at 20 µg/mL (Pseudomonas aeruginosa [24]): 8.14 mm; zone of inhibition at 10 µg/mL (Staphylococcus aureus [25]): 4.89 mm |
